Results from different studies.
Compare with care: the assays were run in different laboratories.
Target: Receptor tyrosine-protein kinase erbB-4 (ERBB4, Homo sapiens, UniProt Q15303)

| SMILES | test | conditions | measurement | value |
| --- | --- | --- | --- | --- |
| COc1cc2nccc(Oc3ccc(NC(=O)c4c5n(n(-c6ccc(F)cc6)c4=O)CCCC5)cc3)c2cc1OC | enzyme activity, inhibitor | 0.1 µM | inhibition | -17% |
| Oc1cccc(-c2nc(N3CCOCC3)c3oc4ncccc4c3n2)c1 | enzyme activity, inhibitor | 10 µM | remaining activity | 114% |
| CCCS(=O)(=O)Nc1ccc(F)c(C(=O)c2c[nH]c3ncc(-c4ccc(Cl)cc4)cc23)c1F | enzyme activity, inhibitor | 1 µM | inhibition | < 10% |
| Cc1sc(C(=O)NC2COC2)cc1-n1cc(NC(=O)Nc2c(F)cccc2Cl)cn1 | enzyme activity, inhibitor | 10 µM | remaining activity | 95% |
| CCN(CC)c1ccc(C2=NNC(=O)CC2C)cc1[N+](=O)[O-] (stereo not shown) | enzyme activity, inhibitor | 10 µM | remaining activity | 94% |
| CC(C)(C)c1nc(-c2cccc(NS(=O)(=O)c3c(F)cccc3F)c2F)c(-c2ccnc(N)n2)s1 | enzyme activity, inhibitor, radiometric | 1 µM | remaining activity | 91% |
| CCCOc1ccc([C@@H]2[C@@H](C(=O)O)[C@H](c3ccc4c(c3)OCO4)CN2CC(=O)Nc2c(CC)cccc2CC)cc1 | cell-free assay, competition with immobilised ligand | 1 µM | remaining binding | 100% |
| CCN(CC)CCNC(=O)c1c(C)[nH]c(/C=C2\C(=O)Nc3ccc(F)cc32)c1C | cell-free assay | 0.5 µM | remaining signal | 94.8% |
| COc1cc2ncnc(Nc3ccc(Oc4ccccc4)c(C)c3C)c2cc1OC | enzyme activity, inhibitor | 1 µM | inhibition | 89% |
| Cc1cc(-n2nc(Cc3cc(F)cc(C(F)(F)F)c3)nc2C)ccc1C(N)=O | cell-free assay, competition with immobilised ligand | 1 µM | remaining binding | 67% |
| Cc1cc(NC(=O)c2cccc3cc(-c4cccc5[nH]nc(N)c45)ccc23)ccc1F | enzyme activity, inhibitor | 0.1 µM | activity vs control | 102% |
| O=C(O)[C@H]1[C@H](Cn2nnc3ccccc3c2=O)CC[C@@H]1C(=O)c1ccc(OCCC2CCOCC2)cc1 | cell-free assay, competition with immobilised ligand | 1 µM | remaining binding | 89% |
| CC(C)(O)[C@H]1CC[C@H](Nc2ccc3ncc(-c4cccc(C(F)(F)F)c4)n3n2)CC1 | enzyme activity, inhibitor | 1 µM | remaining activity | 92.6% |
| Cc1ccc(Nc2nccc(N(C)c3ccc4c(C)n(C)nc4c3)n2)cc1S(N)(=O)=O | enzyme activity, inhibitor | 10 µM | inhibition | 36% |
| CCCOc1ccc(OC)c(F)c1C(=O)c1ccc(C(=O)N[C@@H]2CNC[C@H]2NC(=O)c2ccc3[nH]ncc3c2)cc1 | enzyme activity, inhibitor | 10 µM | remaining activity | 92% |
| CNCc1ccccc1-c1csc([C@H](C)Nc2nc(C)nc3cc(OC)c(OC)cc23)c1 | cell-free assay, competition with immobilised ligand | 1 µM | remaining binding | 100% |
| Cc1cnc(NC2CCOCC2)nc1-n1cnc(C(=O)NC(CN)c2cc(F)cc(Cl)c2)c1 (stereo not shown) | enzyme activity, inhibitor, radiometric | 1 µM | remaining activity | 108% |
| CC(C)CC(=O)N1CCc2nc(-c3ccc(Br)cc3)nc(N(C)Cc3ccccc3)c2C1 | cell-free assay, competition with immobilised ligand | 0.1 µM | remaining binding | 94% |
| Cc1ccc(C(=O)Nc2ccc(CN3CCN(C)CC3)c(C(F)(F)F)c2)cc1C#Cc1cnc2cccnn12 | enzyme activity, inhibitor | 23.5 nM | remaining activity | 57% |
| Cn1c(=O)n(-c2ccc(C(C)(C)C#N)cc2)c2c3cc(-c4cnc5ccccc5c4)ccc3ncc21 | enzyme activity, inhibitor | 10 µM | remaining activity | 117% |
| O=C(NCc1ncc(C(F)(F)F)cc1Cl)c1ccc2c(c1)C1(CCS(=O)(=O)CC1)[C@@H](C1CC1)N2S(=O)(=O)c1ccc(F)cc1 | cell-free assay, competition with immobilised ligand | 1 µM | remaining binding | 72% |
| O=C(CSc1nc2nccnc2c(=O)n1CCc1ccccc1)Nc1nccs1 | enzyme activity, inhibitor | 10 µM | inhibition | -4% |
| N#CCCc1ccc2c(c1)-c1[nH]c3ccc([N+](=O)[O-])cc3c1CC(=O)N2 | cell-free assay | 0.5 µM | remaining signal | 91.8% |
| CN(C(=O)c1ccccc1)c1cc(N(C)c2ccc3c(c2)CCc2ccc(C(=O)NCCN4CCOCC4)cc2C3=O)ccc1F | cell-free assay, competition with immobilised ligand | 1 µM | remaining binding | 90% |
| O=C1NC(=O)c2cc(Nc3ccc(F)cc3)c(Nc3ccc(F)cc3)cc21 | cell-free assay | 0.5 µM | remaining signal | 99.4% |
| COc1cc(Nc2cnc(C#N)c(O[C@H](C)CN(C)C)n2)ncc1-c1cnn(C)c1 | enzyme activity, inhibitor, radiometric | 1 µM | remaining activity | 101% |
| CS(=O)(=O)CCNCc1ccc(-c2ccc3ncnc(Nc4ccc(OCc5cccc(F)c5)c(Cl)c4)c3c2)o1 | cell-free assay | 0.5 µM | remaining signal | 11.2% |
| CC(=O)c1c(NS(C)(=O)=O)c2cc(-c3ccc(Cl)cc3)c(-c3ccc(Cl)cc3Cl)nc2n(C)c1=O | cell-free assay, competition with immobilised ligand | 1 µM | remaining binding | 100% |
